Reference: ChEMBL document CHEMBL4513216, “Probing the Open Global Health Chemical Diversity Library for Multistage-Active Starting Points for Next-Generation Antimalarials” (ACS Infect Dis, 2020)

Assay: Toxicity liver stage against HepG2, at 10uM
Assay type: cell-based
Design: test concentration 10 uM, cell line HepG2-A16-CD81EGFP
Details: human, HepG2-A16-CD81EGFP cells; read-out: INHIBITION
Method in brief: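 Uninfected HepG2-A16-CD81EGFP cells, 3 × 10^3 per well, 1536-well, plated on prespotted compound at 10 μM final, parasite-free screening media added to match infected plates; puromycin 10 μM positive, DMSO 0.5% negative; run in parallel with 48 h PbLuc assay at 37 °C, 5% CO2; viability by CellTiter-Glo luminescence, normalized to controls.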

| SMILES | cytotoxicity at 10 µM |
| --- | --- |
| CNC(=O)C1Cn2ccnc2C2(CCN(Cc3cccs3)CC2)O1 (stereo not given) | -70.6% |
| CC(=O)N1CCC(c2cc3c(ncn3C)c(-c3cnn(C)c3)n2)CC1 | 0.472% |
| COCCN1C(=O)CCC12CCCN(Cc1ccccc1F)C2 (stereo not given) | 3.64% |
| Cc1noc(CCNC(=O)NCc2ccc(N3CCCCC3)cc2)n1 | 9.47% |
| COc1cc(CN2CCn3c(CO)nnc3C2)ccc1OC(C)C | -25.4% |
| CC(NC(=O)NCCOc1ccc(F)c(F)c1)c1nncn1C (stereo not given) | -0.192% |
| N#Cc1cc2c(=O)n(CC(O)c3cccc(O)c3)ccc2[nH]c1=O (stereo not given) | 2.86% |
| CN1CCN(C2CCN(CCOc3ccc(C#N)cc3)CC2)C1=O | -1.03% |
| COc1cc(C)c(CN2CCC3(CC2)[C@H](O)C[C@@H]3OCCN)cc1C | 13.6% |
| CC(=O)N1CCC(c2cncc(N3CCCCCC3)n2)CC1 | 11.3% |
| Cc1cccc(C)c1OCCNC(=O)C(C)n1cncn1 (stereo not given) | -1.46% |
| Cc1nc(Nc2cnccn2)cc(C2CCCN2C2CCOCC2)n1 (stereo not given) | -17.3% |
| O=C(O)c1cnc(N2CCCC2)nc1COc1ccc(F)cc1 | -1.14% |
| CO[C@H]1CN(C(=O)c2ccc3oc(C)cc3c2)C[C@@]12CCCO2 | -6.14% |
| COc1cccc(CN(C)C(=O)CCC(=O)c2ccccc2)c1OC | -3.62% |
| CCN1C[C@H]2CCN(C(=O)Nc3ccccc3C)CC[C@H]2S1(=O)=O | 1.08% |
| Cc1nc(CCNC(=O)NCc2cccc(N(C)C)n2)cs1 | 12% |
| CCn1cc(C(=O)NCCN2CCCc3ccccc32)c(C)n1 | 4.23% |
| Cc1ccc(C(=O)N2CCC3(CC2)CCN(Cc2ccccn2)C3=O)o1 | 2.49% |
| O=C(c1ccc(F)cc1)N1C[C@@H]2COC[C@]2(COc2cccnc2)C1 | -100% |
| COCCOc1ccc(S(=O)(=O)Nc2cccc(O)c2F)cc1C | 27.7% |
| Nc1nccc(N[C@H]2CN(CC(=O)NC3CCCCC3)C[C@@H]2C2CC2)n1 | -0.208% |
| O=C(COc1ccccc1Cl)N1CCCC(n2ccnc2)C1 (stereo not given) | -21.9% |
| Cc1ccc(C(=O)NCCCn2cccn2)c(=O)[nH]1 | 3.54% |
| CC(c1nccs1)N(C)S(=O)(=O)NCc1ccccc1 (stereo not given) | -2.34% |
| O=C(CCc1cccs1)N1CCCC(n2ccnc2)C1 (stereo not given) | -1.13% |
| Cn1cc(C#N)cc1C(=O)NC1(C#N)CCSCC1 | -7.23% |
| CC(=O)N1CCOC[C@H](OCC(=O)N(C)C)C1 | -1.13% |

| SMILES | cytotoxicity at 10 µM |
| --- | --- |
| O=c1ccn(Cc2nc(-c3ccccc3F)cs2)c(=O)[nH]1 | -1.2% |
| CC(C)N(C)C(=O)C1CCN(Cc2cnc3ccccn23)CC1 | 27.5% |
| COc1ccc(-c2nc(CCNc3nnc(C)c(C)c3C#N)co2)cc1 | -17.2% |
| Cc1nc(C2CCCN2C(=O)c2ccc(N(C)C)nn2)no1 (stereo not given) | -12.9% |
| C[C@@H]1CN(Cc2ccsc2)C[C@]12CCN(Cc1cccnc1)C2=O | 7.62% |
| COCc1nc(-c2ccnc(N3CCNCC3)n2)no1 | 12.5% |
| Cc1cnn(CCNCc2nc(-c3ccccc3Cl)no2)c1 | -9.91% |
| c1ccc(-c2nnn3c2COC(CNCc2ccccn2)C3)cc1 (stereo not given) | 0.595% |
| COCCC(C)NCc1ccccc1-n1ccnc1 (stereo not given) | 1.91% |
| COc1cccc(-c2noc3c2CN(c2ncnc4c2CCC4)CC3)c1 | 51% |
| O=C1CCCCN1CSc1nnnn1-c1ccc(Cl)cc1 | -48.4% |
| CC(C)N(CC(N)=O)Cc1csc(COc2ccc(F)cc2)n1 | 33.9% |
| Cc1ccc(C(CNC(=O)c2cc(=O)c3ccccc3[nH]2)N(C)C)cc1 (stereo not given) | -14.6% |
| CCc1nc(C2CCCN2CC(=O)Nc2sc(C)c(C)c2C)no1 (stereo not given) | -10.9% |
| c1ccc(N2CCC(NCCc3ccc(-n4cccn4)cc3)CC2)nc1 | 21.1% |
| Cc1nc(NC(=O)c2c(-n3cnnn3)sc(C)c2C)sc1C | 2.13% |
| Cc1nc(C)n(CC2CCCN2Cc2nc(-c3ccccn3)no2)n1 (stereo not given) | -9.48% |
| CC(C)n1nccc1NC(=O)NCCc1nc2ccc(F)cc2n1C | -7.85% |
| O=C(c1ccc(OCC2CC2)nc1)N1CCCC(n2cncn2)C1 (stereo not given) | -3.25% |
| Cc1cnn(CC2CCCN2CCCS(C)(=O)=O)c1 (stereo not given) | -8.18% |
| c1cc2c(cc1-c1noc3c1CN(C1CCSCC1)CC3)OCO2 | 5.51% |
| CC(C)CC(NC(=O)c1ccn(C)c(=O)c1)c1ccccc1 (stereo not given) | -6.76% |
| CCN(Cc1ccco1)C(=O)NCc1nnc2n1CCCCC2 | -4.73% |
| CNS(=O)(=O)c1cccc(C(=O)N(C)Cc2ccsc2)c1 | 4.04% |
| O=C(CCc1cc(Cl)no1)N1CCC(c2cc3ncccc3cn2)CC1 | 4.76% |
| CCC(O)CN1CCN(C(=O)c2ccc(Cn3cccc3)cc2)CC1 (stereo not given) | -6.54% |
| CCNc1ncc(C(=O)N(C)CCc2nc3cc(Cl)ccc3[nH]2)cn1 | -45.8% |
